In ChEMBL document CHEMBL1926557 (Bioorg Med Chem, 2012):

Experiments:
[1] = Antineuroinflammatory activity in LPS-stimulated rat microglia cells assessed as inhibition of PMA-stimulated superoxide anion release preincubated for 15 mins measured 70 mins after PMA challenge; type: functional
How it was run: (§1)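 Rat neonatal microglia (2 × 10^5 cells/well) primed with E. coli LPS 0.3 ng/mL for 17 h in DMEM + 10% FBS + penicillin/streptomycin at 35.9 °C, 5% CO2. Cells washed with warm HBSS, pre-exposed to compound (0.01–10 µM) or DMSO vehicle, then triggered with PMA 1 µM. Superoxide measured as superoxide dismutase-inhibitable reduction of ferricytochrome c. Triplicate wells, 2–4 experiments. IC50 derived.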

[2] = Antineuroinflammatory activity in LPS-stimulated rat microglia cells assessed as inhibition of PMA-stimulated TXB2 release preincubated for 15 mins measured 70 mins after PMA challenge; type: functional
How it was run: as §1, with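 “TXB2 in supernatant quantified by EIA.” for “Superoxide measured as superoxide dismutase-inhibitable reduction of ferricytochrome c.”, “wells, 1 mL final volume,” for “wells,”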

[3] = Cytotoxicity against rat microglia cells after 90 mins by LDH release assay; type: cell-based; details: 1.5 h
How it was run: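 Short-term viability of PMA (1 µM)-stimulated rat microglia measured by LDH release, given as percent of total LDH. Total LDH is released LDH plus the intracellular LDH from cells lysed with 0.1% Triton X-100. LDH50 is the concentration causing release of 50% of total LDH. Data from 3–4 experiments.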

[4] = Cytotoxicity against rat microglia cells assessed as cell viability after 18 hrs by WST-1 assay; type: cell-based
How it was run: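 Rat neonatal microglia (10,000 cells/well) plated in LPS-free wells in FBS-free DMEM with penicillin/streptomycin. Compound (0.1–10 µM final) or DMSO vehicle added for 18 h at 36 °C, 5% CO2. WST-1 then added for 2 h, and formazan read at 450 nm against a 620 nm reference. Treated wells compared with vehicle, significance at p < 0.05.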

Row | SMILES | IC50 [1] [µM] | IC50 ([2]; read-out: IC50) [µM] | IC50 [3] [µM] | Activity [4] | IC50 ([2]; read-out: IC50(app)) [µM]
1 | [C-]#[N+][C@@]12CCC(=C)[C@H]3[C@H](CC(C)(C)NC=O)C[C@H](C)[C@@H](CC[C@@H]1C)[C@@H]32 | > 10 | 1.48 | > 10 | Non-toxic | –
2 | C=C1CC[C@@]2(NC=O)[C@H]3[C@H](CC[C@@H]2C)[C@@H](C)C[C@@H](CC(C)(C)NC=O)[C@H]13 | > 10 | 3.14 | > 10 | Non-toxic | –
3 | [C-]#[N+]C(C)(C)C[C@@H]1C[C@H](C)[C@H]2CC[C@](C)([N+]#[C-])[C@@H]3CCC(=C)[C@@H]1[C@H]23 | > 10 | 0.2 | > 10 | Non-toxic | –
4 | [C-]#[N+][C@@]1(C)CC[C@H]2[C@H]3[C@@H](C(=C)CC[C@H]31)[C@H](CC(=C)C)C[C@@H]2C | > 10 | 1.72 | > 10 | Non-toxic | –
5 | [C-]#[N+]C(C)(C)C[C@@H]1C[C@H](C)[C@H]2CC[C@H](C)[C@@]3([N+]#[C-])CCC(=C)[C@@H]1[C@H]23 [DIISOCYANOAMPHILECTENE] | > 10 | 0.23 | > 10 | Non-toxic | –
6 | CC(C(=O)O)c1ccc(-c2ccccc2)c(F)c1 (stereo not given) [FLURBIPROFEN] | – | – | – | – | 0.1
7 | [C-]#[N+]C(C)(C)C[C@@H]1C[C@H](C)[C@H]2CC[C@H](C)[C@@]3([N+]#[C-])CCC(=O)[C@@H]1[C@H]23 | > 10 | 1.43 | > 10 | Non-toxic | –
8 | [C-]#[N+][C@@]12CCC(=C)[C@H]3[C@H](CC(C)(C)NC(=O)CN4CCC4=O)C[C@H](C)[C@@H](CC[C@@H]1C)[C@@H]32 [MONAMPHILECTINE A] | > 10 | 4.69 | > 10 | Non-toxic | –
9 | CC(=O)Oc1ccccc1C(=O)O [ASPIRIN] | – | 3.12 | – | – | –
